Laboratory results from ChEMBL document CHEMBL4673367, “N-Benzyl-linoleamide, a Constituent of Lepidium meyenii (Maca), Is an Orally Bioavailable Soluble Epoxide Hydrolase Inhibitor That Alleviates Inflammatory Pain” (J Nat Prod, 2020).
pIC50: −log10 of the molar value. Active and inactive are the calls of the source.

Assays:
[1] = molecular target: T1, Bifunctional epoxide hydrolase 2 (Mus musculus, UniProt P34914); assay: Inhibition of recombinant mouse sEH expressed in baculovirus expression system using MNPC as substrate by fluorescence-based assay
T1 sequence (P34914 whole entry): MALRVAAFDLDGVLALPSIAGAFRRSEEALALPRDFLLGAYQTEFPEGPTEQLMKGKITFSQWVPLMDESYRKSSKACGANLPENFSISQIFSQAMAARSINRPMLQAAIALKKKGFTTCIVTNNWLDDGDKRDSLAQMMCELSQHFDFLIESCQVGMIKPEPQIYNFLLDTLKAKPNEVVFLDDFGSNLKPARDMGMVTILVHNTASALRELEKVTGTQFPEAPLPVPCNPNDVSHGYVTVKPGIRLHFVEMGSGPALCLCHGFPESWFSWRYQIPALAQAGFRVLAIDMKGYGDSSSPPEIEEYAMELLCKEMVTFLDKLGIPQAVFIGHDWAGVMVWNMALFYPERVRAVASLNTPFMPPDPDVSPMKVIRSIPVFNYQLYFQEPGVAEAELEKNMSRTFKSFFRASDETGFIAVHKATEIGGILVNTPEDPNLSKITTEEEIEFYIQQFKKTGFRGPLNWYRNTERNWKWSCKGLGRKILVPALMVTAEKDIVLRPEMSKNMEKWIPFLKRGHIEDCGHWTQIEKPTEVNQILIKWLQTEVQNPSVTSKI
Procedure, shortened: (§1)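 Recombinant human, mouse or rat sEH tested with serial dilutions of inhibitor in 96-well format. MNPC substrate at 5 μM final. Fluorescent 6-methoxynaphthaldehyde product read at ex 330 / em 465 nm. IC50 derived from these readings.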

[2] = molecular target: T2, Bifunctional epoxide hydrolase 2 (Rattus norvegicus, UniProt P80299); assay: Inhibition of recombinant rat sEH expressed in baculovirus expression system using MNPC as substrate by fluorescence-based assay; procedure, shortened: as §1
T2 sequence (P80299 whole entry): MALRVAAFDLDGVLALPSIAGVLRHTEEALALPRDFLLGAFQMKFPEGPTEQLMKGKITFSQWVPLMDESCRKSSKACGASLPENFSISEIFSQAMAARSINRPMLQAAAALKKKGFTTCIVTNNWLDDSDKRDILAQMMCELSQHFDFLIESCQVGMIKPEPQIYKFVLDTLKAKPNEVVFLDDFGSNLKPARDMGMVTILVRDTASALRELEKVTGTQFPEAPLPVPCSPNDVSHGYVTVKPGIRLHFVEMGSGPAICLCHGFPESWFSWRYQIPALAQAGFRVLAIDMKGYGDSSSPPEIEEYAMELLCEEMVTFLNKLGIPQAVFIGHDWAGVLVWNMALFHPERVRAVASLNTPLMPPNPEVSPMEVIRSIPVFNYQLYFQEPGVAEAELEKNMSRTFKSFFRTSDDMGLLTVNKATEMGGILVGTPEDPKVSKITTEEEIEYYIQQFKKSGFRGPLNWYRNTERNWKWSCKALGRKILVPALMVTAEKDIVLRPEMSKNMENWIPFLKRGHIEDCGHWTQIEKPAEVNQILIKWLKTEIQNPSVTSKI

[3] = molecular target: T3, Bifunctional epoxide hydrolase 2 (Homo sapiens, UniProt P34913); assay: Inhibition of recombinant human sEH expressed in baculovirus expression system using MNPC as substrate by fluorescence-based assay; procedure, shortened: as §1
T3 sequence (P34913 whole entry): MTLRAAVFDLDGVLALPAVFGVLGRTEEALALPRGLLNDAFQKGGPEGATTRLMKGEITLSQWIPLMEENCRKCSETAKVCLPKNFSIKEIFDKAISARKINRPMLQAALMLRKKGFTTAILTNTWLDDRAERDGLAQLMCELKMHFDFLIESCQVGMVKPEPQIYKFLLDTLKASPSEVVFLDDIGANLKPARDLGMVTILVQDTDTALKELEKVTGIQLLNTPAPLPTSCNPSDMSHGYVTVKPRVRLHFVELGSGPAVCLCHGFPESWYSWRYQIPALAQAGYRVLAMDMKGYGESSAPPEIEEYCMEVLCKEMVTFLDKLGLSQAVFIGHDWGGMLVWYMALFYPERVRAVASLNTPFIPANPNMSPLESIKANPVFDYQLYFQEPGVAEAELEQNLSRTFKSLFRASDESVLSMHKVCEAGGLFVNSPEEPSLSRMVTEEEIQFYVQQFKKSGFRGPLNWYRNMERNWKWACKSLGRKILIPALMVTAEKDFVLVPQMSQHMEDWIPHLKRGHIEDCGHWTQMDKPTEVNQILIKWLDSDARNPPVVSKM

[4] = test system: Rattus norvegicus; assay: Antinociceptive activity against LPS-induced inflammatory pain Sprague-Dawley rat model assessed as increase in paw withdrawal threshold at 100 mg/kg, po measured up to 6 hrs by von Frey assay; format: functional, organism-based; settings: time hrs <=6
Procedure, shortened: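 Male SD rats, n=4/group, randomized and blinded. Baseline von Frey mechanical withdrawal thresholds taken before dosing. Oral gavage of 100 mg/kg in 1 mL 100% NEOBEE 1053 (vehicle control alongside). Immediately after, 50 μL of 0.2 μg/mL LPS in saline injected intraplantar into one hind paw. Ipsilateral thresholds measured 3–5 times per rat per time point over 6 h. Expressed as percent of baseline, group mean ± SEM.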

[5] = Half life in Sprague-Dawley rat at 100 mg/kg, po measured up to 96 hrs by LC/MS/MS analysis; format: ADME, organism-based; settings: in vivo
Procedure, shortened: (§2)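 Male SD rats (8 weeks, 250–300 g, n=4/group) given a single oral gavage of 100 mg/kg in 100% NEOBEE 1053. Plasma concentrations followed over a 96-h time course. Blood processed and quantified by an earlier reported method. Parameters reported as mean ± SEM.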

[6] = AUC in Sprague-Dawley rat at 100 mg/kg, po measured up to 96 hrs by LC/MS/MS analysis; format: ADME, organism-based; set-up: route oral, dose 100 mg/kg, time <=96; settings: in vivo; procedure, shortened: as §2
[7] = Tmax in Sprague-Dawley rat at 100 mg/kg, po measured up to 96 hrs by LC/MS/MS analysis; format: ADME, organism-based; settings: in vivo; procedure, shortened: as §2
[8] = Cmax in Sprague-Dawley rat at 100 mg/kg, po measured up to 96 hrs by LC/MS/MS analysis; format: ADME, organism-based; set-up: route oral, dose 100 mg/kg, time <=96; settings: in vivo; procedure, shortened: as §2

## CCCCC/C=C\C/C=C\C/C=C\C/C=C\CCCC(=O)NCc1cccc(OC)c1
[1]
  pIC50: 7.14
[2]
  pIC50: 7.66
[3]
  pIC50: 7.26

## CC/C=C\C/C=C\C/C=C\CCCCCCCC(=O)NCc1cccc(OC)c1
[1]
  pIC50: 7.57
[2]
  pIC50: 8.03
[3]
  pIC50: 7.12

## CCCCCCCC/C=C\CCCCCCCC(=O)NCc1ccccc1
[1]
  pIC50: 6.58
[2]
  pIC50: 6.70
[3]
  pIC50: 6.05

## CCCCC/C=C\C/C=C\CCCCCCCC(=O)NCc1ccccc1
[4]
  Activity: Active
[5]
  t1/2: 9 h
[6]
  AUC: 3.69 µM·h
[7]
  Tmax: 3 h
[8]
  Cmax: 519 nM
[1]
  pIC50: 7.36
[2]
  pIC50: 7.39
[3]
  pIC50: 6.81

## CCCCCCCCCCCCCCCC(=O)NCc1ccccc1
[1]
  pIC50: 6.37
[2]
  pIC50: 6.43
[3]
  pIC50: 6.28

## CCCCC/C=C\C/C=C\CCCCCCCC(=O)NCc1cccc(OC)c1
[1]
  pIC50: 7.42
[2]
  pIC50: 7.37
[3]
  pIC50: 7.04

## CCCCCCCCCCCCCCCC(=O)NCc1ccc(OC)c(OC)c1
[1]
  pIC50: < 4.00
[2]
  pIC50: 4.80
[3]
  pIC50: 5.15

## CCCCC/C=C\C/C=C\CCCCCCCC(=O)NCc1ccc(OC)c(OC)c1
[1]
  pIC50: 6.83
[2]
  pIC50: 6.95
[3]
  pIC50: 6.98

## CC/C=C\C/C=C\C/C=C\CCCCCCCC(=O)NCCc1ccccc1
[1]
  pIC50: 7.41
[2]
  pIC50: 7.82
[3]
  pIC50: 7.82

## CCCCCCCCCCCCCCCCCC(=O)NCc1ccccc1
[1]
  pIC50: 4.22
[2]
  pIC50: 4.45
[3]
  pIC50: < 4.00

## CCCCC/C=C\C/C=C\C/C=C\C/C=C\CCCC(=O)NCc1ccccc1
[1]
  pIC50: 7.30
[2]
  pIC50: 7.40
[3]
  pIC50: 6.91

## CCCCCCCCCCCCCCCC(=O)NCc1cccc(OC)c1
[1]
  pIC50: 6.80
[2]
  pIC50: 6.95
[3]
  pIC50: 6.63

## CC/C=C\C/C=C\C/C=C\CCCCCCCC(=O)NCc1ccc(OC)c(OC)c1
[1]
  pIC50: 6.91
[2]
  pIC50: 7.05
[3]
  pIC50: 7.08

## CC/C=C\C/C=C\C/C=C\C/C=C\C/C=C\CCCC(=O)NCc1cccc(OC)c1
[1]
  pIC50: 7.31
[2]
  pIC50: 7.73
[3]
  pIC50: 7.20

## CC/C=C\C/C=C\C/C=C\CCCCCCCC(=O)NCc1ccccc1
[4]
  Activity: inactive
[5]
  t1/2: 14.6 h
[6]
  AUC: 0.723 µM·h
[7]
  Tmax: 6 h
[8]
  Cmax: 54 nM
[1]
  pIC50: 7.55
[2]
  pIC50: 7.64
[3]
  pIC50: 6.87

## CCCCC/C=C\C/C=C\CCCCCCCC(=O)NCCc1ccccc1
[1]
  pIC50: 7.04
[2]
  pIC50: 7.48

## CCCCCCCCCCCCCCCCCC(=O)NCc1cccc(OC)c1
[1]
  pIC50: 4.05
[2]
  pIC50: 4.54
[3]
  pIC50: 4.79

## CCCCCCCC/C=C\CCCCCCCC(=O)NCc1cccc(OC)c1
[1]
  pIC50: 6.90
[2]
  pIC50: 7.08
[3]
  pIC50: 6.62

## CC/C=C\C/C=C\C/C=C\C/C=C\C/C=C\CCCC(=O)NCc1ccccc1
[1]
  pIC50: 7.37
[2]
  pIC50: 7.54
[3]
  pIC50: 6.95
